Screening data from PubChem BioAssay.
EBNA-1 inhibitor: blocks EBNA-1 binding to DNA; EBNA-1 DNA binding, fluorescence polarization; inhibition, % at 14.8 µM; 300,000 compounds, 0.34% hits; in the data active = inhibition above about 28%
PREPL inhibitor: human PREPL enzyme inhibition; Q4J6C6; recombinant PREPL, fluorescence polarization activity-based probe; inhibition, % at 5.96 µM; 320,000 compounds, 0.68% hits; AID 2751; in the data active = inhibition above about 43%;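 also: 0% = enzyme with DMSO and 100% = wells lacking enzyme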
Apaf-1 inh: human Apaf-1 inhibition; O14727; reconstituted apoptosome caspase-3 activity, DEVD-Rh110 fluorescence; inhibition, % at 20 µM; AID 489030; 330,000 compounds, 0.71% hits; active = inhibition of at least 40% at 20 µM;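 also: plate controls were DMSO wells for no effect and DEVD-CHO caspase inhibitor wells for full effect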
Target sequence (O14727 whole entry, looked up): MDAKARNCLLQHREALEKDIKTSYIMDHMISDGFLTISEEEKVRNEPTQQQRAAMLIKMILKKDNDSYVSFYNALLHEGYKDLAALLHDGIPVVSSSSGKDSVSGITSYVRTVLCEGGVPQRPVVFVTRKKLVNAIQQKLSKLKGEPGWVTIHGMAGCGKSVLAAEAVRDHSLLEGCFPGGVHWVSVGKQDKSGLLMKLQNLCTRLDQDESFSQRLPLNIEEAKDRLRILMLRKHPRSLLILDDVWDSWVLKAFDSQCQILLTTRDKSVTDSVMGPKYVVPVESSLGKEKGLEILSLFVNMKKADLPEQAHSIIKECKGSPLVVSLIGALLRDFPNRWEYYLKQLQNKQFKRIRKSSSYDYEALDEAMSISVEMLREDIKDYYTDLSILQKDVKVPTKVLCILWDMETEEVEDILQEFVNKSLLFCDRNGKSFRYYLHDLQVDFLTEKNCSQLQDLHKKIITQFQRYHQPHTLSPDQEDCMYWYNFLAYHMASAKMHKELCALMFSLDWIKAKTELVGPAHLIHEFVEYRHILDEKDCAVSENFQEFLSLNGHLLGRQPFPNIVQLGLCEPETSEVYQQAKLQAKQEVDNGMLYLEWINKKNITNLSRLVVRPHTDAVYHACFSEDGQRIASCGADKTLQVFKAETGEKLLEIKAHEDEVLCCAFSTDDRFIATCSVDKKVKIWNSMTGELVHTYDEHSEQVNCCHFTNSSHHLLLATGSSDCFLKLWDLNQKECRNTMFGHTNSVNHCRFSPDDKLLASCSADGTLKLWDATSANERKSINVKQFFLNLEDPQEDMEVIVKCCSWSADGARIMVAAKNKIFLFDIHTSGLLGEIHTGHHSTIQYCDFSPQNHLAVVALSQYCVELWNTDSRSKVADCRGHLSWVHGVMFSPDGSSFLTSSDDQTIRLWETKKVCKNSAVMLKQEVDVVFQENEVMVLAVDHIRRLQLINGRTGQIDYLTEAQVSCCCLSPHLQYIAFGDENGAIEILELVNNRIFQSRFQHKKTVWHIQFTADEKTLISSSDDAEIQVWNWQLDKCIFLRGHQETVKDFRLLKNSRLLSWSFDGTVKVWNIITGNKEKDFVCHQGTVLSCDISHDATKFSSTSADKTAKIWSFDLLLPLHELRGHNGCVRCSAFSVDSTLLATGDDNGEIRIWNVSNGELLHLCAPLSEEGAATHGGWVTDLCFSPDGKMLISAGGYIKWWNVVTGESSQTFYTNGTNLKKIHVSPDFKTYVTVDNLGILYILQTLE
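Material: cell-free apoptosome with Apaf-1, procaspase-3 and caspase-9; Buffer or medium: Hepes pH 7.5 with detergent and BSA; Reagent: cytochrome c trigger plus (Z-DEVD)2-Rh110 caspase-3 substrate; Times: compound with Apaf-1, dATP, procaspase-3 30 min, then 50 min reaction, room temperature; Technique: Rh110 fluorescence intensity.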
UBC13 polyUb: blocks human UBC13 polyubiquitin chain formation | 330,000 compounds, 0.47% hits | inhibition, % at 20 µM | TR-FRET; in the data active = inhibition above about 45%, passing the limit was not always enough
ZTA counter: counter-screen for EBNA-1 inhibitors: inhibitors of Epstein-Barr virus ZTA | P03206 | ZTA-DNA binding, fluorescence polarization | inhibition, % at 11 µM | 320,000 compounds, 0.15% hits; in the data active = inhibition above about 33%
EBNA-1 inh conf: EBNA-1 (EBV) inhibition, confirmation; inhibition, % at 14.8 µM; Recombinant EBNA-1 DBD, Cy5-DNA fluorescence polarization; shares compounds with EBNA-1 inhibitor; 830 compounds, 35% hits; AID 2292;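 active = mean inhibition across replicates above a set limit taken from the earlier primary screen, cut at about 28% in these data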;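 also: plate controls were EBNA-1 protein with DMSO for no effect and wells lacking EBNA-1 for full effect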
ZTA counter trip: blocks Epstein-Barr virus ZTA in triplicate, EBNA-1 counter-screen. shares compounds with EBNA-1 inhibitor. AID 2328. inhibition, % at 11.1 µM. 830 tested, under 10 active. Zta-ZRE DNA binding, Cy5 fluorescence polarization;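 active = mean inhibition over triplicates above a set limit taken from the primary EBNA-1 screen, cut at about 37% in these data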;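 also: purified full length Zta protein with Cy5 labeled ZRE DNA probe; 0% = Zta with DMSO and 100% = wells lacking Zta protein; inhibitors lower polarization by freeing the labeled DNA probe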
ZTA inh confirm: EBV ZTA DNA binding inhibition, confirmation | shares compounds with ZTA counter | Zta-ZRE DNA binding, fluorescence polarization | inhibition, % at 11.1 µM | 320 compounds, 30% hits | AID 2361;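 active = mean inhibition across triplicate runs above the hit threshold derived for the original primary screen, cut at about 33% in these data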;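 also: 0% = Zta with DMSO and 100% = wells lacking Zta protein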
EBNA-1 counter: EBNA-1 DNA binding inhibition, counter-screen for ZTA. inhibition, % at 14.8 µM. 320 tested, under 10 active. shares compounds with ZTA counter. fluorescence polarization. AID 2362; call rule not given here
Numbers without * were called inactive; · = no result shown. An excerpt weighted towards active compounds, which were near 1.7% of everything screened.

SMILES | EBNA-1 inhibitor | PREPL inhibitor | Apaf-1 inh | UBC13 polyUb | ZTA counter | others
C=CCn1c(O)c(C(CC)=Nc2ccc(N(C)C)cc2)c(=O)[nH]c1=O | 126.8* | 9.8 | 5.8 | 0.3 | 137.6*
CCCN1CCc2cc(O)cc3c2[C@H]1Cc1ccc(O)c(O)c1-3 | 14.7 | 41.3 | 44.7* | 15.6 | 7.2
CCC(=NCCO)c1c(O)n(C2CCCCC2)c(=O)[nH]c1=O | -4.3 | -2.4 | -9.4 | 3.4 | -3.2
COC(=O)[C@@H]1C[C@H]1[C@@H](NP(=O)(c1ccccc1)c1ccccc1)c1ccccc1 | 3.4 | 11.3 | 9.9 | 2.8 | -6.9
CN[C@H]1C[C@H]2O[C@@](C)([C@H]1OC)n1c3ccccc3c3c4c(c5c6ccccc6n2c5c31)C(=O)NC4 | -0.8 | 76.0* | 50.8* | 26.3 | -6.7
COCCNP(=O)(c1ccccc1)c1nc2ccccc2s1 (centres undefined) | -1.8 | 13.6 | 19.4 | -12.0 | -22.1
CCCCn1c(=O)c(C(=O)Nc2ccccc2F)c(O)c2ccccc21 | -0.4 | -5.9 | -0.1 | 13.6 | 3.4
O=c1[nH]c(=S)n(-c2ccc(Br)cc2)c(O)c1C=Nc1ccc(N2CCOCC2)cc1 | 5.2 | 14.4 | 15.3 | -15.7 | 6.2
CCN(CC)C(=O)COc1cc(C)cc2oc(=O)c3c(c12)CCCC3 | · | · | 10.1 | 8.8 | ·
COc1ccc(CCn2c(O)c(C=Nc3ccc(NC(C)=O)cc3)c(=O)[nH]c2=O)cc1OC | 9.5 | -0.9 | 8.2 | -1.1 | 60.0* | ZTA inh confirm=47.5*;EBNA-1 counter=38.2*
O=C(CCCC1=NS(=O)(=O)c2ccccc2N1)N1CCC2(CC1)OCCO2 | 2.7 | 5.2 | 4.0 | 7.5 | -2.7
CN1C(=O)NC(=O)/C(=C/c2ccc([N+](=O)[O-])o2)C1=O | -0.9 | -1.4 | -1.3 | -33.0 | 16.5
CC(C)CCNC(=O)c1c(N)n(CC2CCCO2)c2nc3ccccc3nc12 (centres undefined) | 9.2 | 9.4 | 91.3* | 7.3 | -0.1
Cc1ccccc1-n1c(O)c(C=Nc2ccc(N(C)C)cc2)c(=O)[nH]c1=O | 42.8* | 12.0 | 24.4 | -18.5 | 172.1*
Cc1ccccc1N1C(=O)/C(=C/c2ccco2)C(=O)NC1=S | 109.9* | 46.0* | · | · | 69.0*
C=CCn1c(O)c(C=Nc2ccc(N(CC)CC)cc2)c(=O)[nH]c1=O | 6.7 | 16.9 | 3.4 | -4.5 | 45.1* | ZTA inh confirm=1.0;EBNA-1 counter=-7.1
O=c1[nH]c(=S)n(-c2ccccc2F)c(O)c1C=Nc1ccc(N2CCOCC2)cc1 | 12.9 | 7.0 | 1.9 | -13.5 | 44.6*
CCN(CC)c1ccc(N=Cc2c(O)n(-c3ccc(OC)cc3)c(=O)[nH]c2=O)cc1 | -5.9 | 15.3 | 32.9 | -38.5 | 36.4* | ZTA inh confirm=-5.2;EBNA-1 counter=-10.8
CCC(C)NC(=O)c1c(N)n(Cc2ccc3c(c2)OCO3)c2nc3ccccc3nc12 (centres undefined) | 3.5 | 3.9 | 96.1* | 10.8 | 4.3
Cc1nn(Cc2ccccc2)c(Cl)c1C(=O)OCC(=O)Nc1cccc2ccccc12 | 61.0* | 5.5 | 9.2 | 1.2 | 5.8 | EBNA-1 inh conf=15.3;ZTA counter trip=-6.0
CC[C@H](C)[C@@H]1O[C@@]2(C=CC1C)CC1C[C@@H](CC=C(C)C(O[C@H]3CC(OC)C(O[C@H]4CC(OC)C(O)C(C)O4)C(C)O3)C(C)C=CC=C3CO[C@@H]4C(O)C(C)=C[C@@H](C(=O)O1)[C@]34O)O2 (some centres undefined) | -2.5 | 0.8 | 30.3 | 4.6 | -16.0
CCCCn1c(NS(=O)(=O)c2ccccc2)c(C(=O)OCC)c2nc3ccccc3nc21 | 13.2 | 17.6 | · | · | 4.3
Fc1ccc(C(OCCN2CCN(CCCc3ccccc3)CC2)c2ccc(F)cc2)cc1 | 2.4 | -27.4 | 55.9* | 49.4* | 11.8
COc1cc(CN2CCN(C(=O)COc3ccccc3)CC2)cc(OC)c1OC | 5.7 | -4.4 | -14.9 | 2.6 | -10.6
O=C(C[N+]12CCC(CC1)C(OC(=O)c1ccccc1)C2)c1ccc([N+](=O)[O-])cc1 (centres undefined) | 1.9 | 41.7 | -15.7 | 3.3 | 2.1
SMILES | EBNA-1 inhibitor | PREPL inhibitor | Apaf-1 inh | UBC13 polyUb | ZTA counter | others
Cc1cc(/C=C2\C(=O)NC(=O)N(c3ccccc3F)C2=O)c(C)n1-c1cc(C(=O)O)cc(C(=O)O)c1 | -1.9 | -10.6 | -2.5 | -25.2 | 33.0* | ZTA inh confirm=60.4*;EBNA-1 counter=3.5
CCN(CC)C(=O)c1ccc2c(c1)C1C(Cl)C(Sc3ccccc3[N+](=O)[O-])CC1C(C(=O)O)N2 (centres undefined) | 16.6 | 38.6 | 25.4 | -26.2 | 54.5* | ZTA inh confirm=39.4*;EBNA-1 counter=8.0
CC[C@@H]1C=CC=CC[C@H](C)[C@@H](O)[C@@H](C)C(=O)[C@H](C)[C@@H](O)[C@H](C)C(=O)[C@H](C)[C@@H](O)[C@H](C)C=CC(=O)O[C@H]2[C@@H](C)[C@@H](CC1)O[C@@]1(CC[C@@H](C)[C@@H](C[C@H](C)O)O1)[C@@H]2C | 2.3 | 7.5 | 21.4 | 58.9* | -16.2
COC(=O)[C@]1(C)C[C@H]1[C@H](NP(=O)(c1ccccc1)c1ccccc1)c1ccccc1 | -0.2 | -2.7 | 2.4 | -5.8 | -7.8
CCc1ccc(NC(=O)C(C)OC(=O)c2c(C)nn(Cc3ccccc3)c2Cl)cc1 (centres undefined) | 2.7 | -6.5 | 5.3 | 8.1 | 8.1
CCC(=NCc1ccc2c(c1)OCO2)c1c(O)n(C2CCCCC2)c(=O)[nH]c1=O | 4.8 | 45.2* | 32.2 | 6.5 | 5.4
Nc1c(C(=O)NCCc2ccccc2)c2nc3ccccc3nc2n1CCN1CCOCC1 | 3.5 | 41.3 | 7.6 | 40.9 | 7.6
CCCCn1c(=O)c(C(=O)Nc2ccccc2N)c(O)c2ccccc21 | -1.9 | -0.3 | 17.1 | -6.4 | -12.8
CS(=O)(=O)NNP(=O)(NNS(C)(=O)=O)NC(=O)c1ccccc1 | -4.0 | 18.6 | -5.6 | -11.3 | 1.6
COCCCN=Cc1c(O)[nH]c(=S)[nH]c1=O | 3.0 | -2.1 | -8.5 | -10.5 | 13.6
CC(=O)OC1(c2ccccc2)CCN(C)C2CCCCC21 (centres undefined) | 9.7 | -6.2 | -24.8 | -0.3 | 13.4
CCOc1ccc(N=Cc2c(O)n(CCc3ccc(OC)c(OC)c3)c(=O)[nH]c2=O)cc1 | 4.3 | 2.1 | -10.3 | 4.7 | -2.0
Nc1c(C(=O)NCCN2CCOCC2)c2nc3ccccc3nc2n1Cc1ccccc1 | -4.2 | 18.5 | 82.3* | -0.9 | -7.1
O=C1NC(=O)N(c2ccccc2)C(=O)/C1=C\c1ccc([N+](=O)[O-])o1 | -1.8 | 7.7 | -0.1 | -40.0 | 41.5*
OCC[n+]1c2ccccc2nc2ccc(N3CCOCC3)cc21 | 84.4* | 14.5 | 36.1 | -455.9 | 115.0*
Cc1nn(Cc2ccccc2)c(Cl)c1C(=O)OC(C)C(=O)Nc1ccc(F)cc1Cl (centres undefined) | 121.6* | -1.8 | 14.4 | 12.4 | -5.3 | EBNA-1 inh conf=129.1*;ZTA counter trip=-10.5
